An excerpt weighted towards active compounds, which were near 2.4% of everything screened.
aDG glyco up: activators of alpha-DG glycosylation, primary screen, uHTS, Pro5-aDG cells, AlphaScreen | actives 0.22% (n = 360,000) | alpha-DG glycosylation AlphaScreen (IIH6); 0% Pro5, 100% B10-LARGE cell signal | activation, % at 10 µM;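 active = activation of at least 8% versus controls, or a plate z-score of at least 8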;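 note: Pro5 are CHO cells carrying HIG-tagged alpha-DG that lacks glycosylation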
NTR1 ag: agonists of human NTR1, primary screen, imaging, U2OS cells, beta-arrestin-GFP, high content. NTR1-U2OS beta-arrestin-GFP spot imaging, agonist mode. activation, % at 20 µM. actives 0.17% (n = 330,000). AID 493036, 2011;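 active = activation at or above 40% of the spot to cytoplasm intensity ratio, with at least 20 cells analyzed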;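 note: 0% = DMSO without peptide and 100% = 100 nM NTR1 peptide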
MC4R ag barr: MC4R agonists recruiting beta-arrestin, primary screen, cell-based, luminescence, agonist arm of biased-ligand search. Melanocortin receptor 4 (Homo sapiens), P32245. U2OS MC4R beta-arrestin complementation; percent of melanotan II response, DMSO zero. activation, % at 8.9 µM. actives 0.98% (n = 360,000);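 active = activation above a per-plate cutoff, the mean activation of sample wells on that plate plus 3 SD, cut at about 8% in these data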
Target sequence (P32245 whole entry, looked up): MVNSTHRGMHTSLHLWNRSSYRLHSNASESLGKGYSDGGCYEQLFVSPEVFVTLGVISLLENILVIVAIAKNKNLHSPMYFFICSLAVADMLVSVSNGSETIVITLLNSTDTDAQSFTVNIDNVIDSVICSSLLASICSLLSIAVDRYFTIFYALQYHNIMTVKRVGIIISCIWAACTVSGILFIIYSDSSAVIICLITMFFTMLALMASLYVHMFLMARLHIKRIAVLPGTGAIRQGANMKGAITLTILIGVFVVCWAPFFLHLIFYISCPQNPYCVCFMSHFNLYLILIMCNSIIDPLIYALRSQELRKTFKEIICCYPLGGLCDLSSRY
Tb MetRS inh: T. brucei MetRS inhibitors, primary screen, biochemical, luminescence; purified T. brucei MetRS, ATP depletion, Kinase-Glo luminescence; inhibition, % at 11.9 µM; actives 0.4% (n = 360,000); AID 624268, 2012;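 active = inhibition above a per-plate cutoff of the control wells' mean inhibition plus 3 SD, cut at about 5.5% in these data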;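 note: 0% = DMSO wells median and 100% = median of wells with control inhibitor compound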
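Material – parasite MetRS enzyme · Medium – HEPES-MgCl2-KCl buffer plus DTT, spermine, BSA, pyrophosphatase · Reagent – ATP, methionine and E. coli bulk tRNA substrates · Times – 15 min enzyme-compound preincubation, 2 h reaction, 10 min detection, 25 °C · Measured by – luminescence of leftover ATP · Evaluation – percent inhibition relative to median high and low control wells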
MC4R antagonist: MC4R antagonists of cAMP signaling, primary screen, cell-based, TR-FRET, antagonist arm of biased-ligand search; Melanocortin receptor 4 (Homo sapiens), P32245; inhibition, % at 6.5 µM; AID 540295, 2011; MC4R-expressing cells, MTII-stimulated cAMP, LANCE TR-FRET; actives 0.48% (n = 360,000);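 active = inhibition above its plate's cutoff, the mean of tested wells on that plate plus 3 SD, cut at about 29% in these data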;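 note: 0% = Melanotan II alone and 100% = Melanotan II plus saturating MCL0020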
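Assay system: human MC4R-expressing U2OS cells; reagent: Melanotan II stimulation of cells; dosing: 6.5 µM single dose; timing: compound 30 min, challenge 1 h, detection 1 h; signal: TR-FRET cAMP assay; replicates: one well per compound, no replicates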
TAG inh: inhibitors of triacylglycerol accumulation, primary screen, cell-based, uHTS, fluorescence, H9c2; H9c2 cells, Nile Red lipid (TAG) fluorescence; cells loaded with 200 µM oleic acid; inhibition, % at 12.5 µM; actives 0.66% (n = 230,000); AID 651582, 2012;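 active = pattern-corrected inhibition of lipid staining of at least 50% with the nuclear-stain viability signal not falling by more than 50%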;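 note: 0% = DMSO wells and 100% = triacsin C control wells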
* = called active by the depositor; nt = no result given.

SMILES | aDG glyco up | NTR1 ag | MC4R ag barr | Tb MetRS inh | MC4R antagonist | TAG inh
Cc1c(C2(O)CCCCC2)[nH]c2ccc(C(F)(F)F)cc12 | 0 | 14 | 4 | 0 | 5 | -17
Cc1cccc(N2CCN(C3C(=O)Nc4ccccc4-n4nnnc43)CC2)c1C (centres undefined) | 0 | nt | nt | 0 | nt | nt
CC(C)c1nnc(NC(=O)c2cccc(-n3cnnn3)c2)s1 | 0 | 1 | -1 | 0 | -2 | nt
C/C(=N\Nc1nc2ccccc2[nH]1)c1ccc([N+](=O)[O-])cc1 | 0 | 2 | 9.5* | 1 | -3 | 11
CC1(C)Cc2ccccc2C2=NNC(=O)C2=N1 | 9.0* | 2 | -2 | -1 | -13 | 40
Cc1cc(C)c2nc(N(CCCN(C)C)C(=O)c3ccc4c(c3)OCCO4)sc2c1 | 1 | 4 | 8.4* | -1 | 0 | 0
CN(C)CC(C(=O)c1ccccc1)c1ccccc1 (centres undefined) | -1 | 2 | -1 | -1 | 8 | 65*
CC(Nc1ncnc2sccc12)c1ccccc1 (centres undefined) | 2.2* | 3 | -1 | 0 | 5 | nt
O=S1(=O)CC(N2CCCC2)CN1Cc1cn(Cc2ccc(Cl)cc2)nn1 (centres undefined) | 0 | nt | nt | -1 | nt | nt
CSc1ccc(CN2CCC(C)(Oc3ccc(-n4ccnc4)cc3)C2)cc1 (centres undefined) | -1 | nt | -2 | 0 | 2 | -1
O=C1[C@H](Cc2ccccc2)NCC=CC[C@H](c2ccc(Cl)cc2)N1Cc1ccccc1 | 0 | nt | 8.6* | 0 | 12 | 18
Cc1ccnc(Nc2nc(-c3ccc(Cl)cc3)cs2)c1 | 0 | 10 | 1 | 1 | 11 | nt
CCCN1C(=O)/C(=C/c2ccc(N3CCOCC3)cc2)NC1=S | 0 | 0 | -4 | 0 | -4 | -15
COCCNc1nc2c(c(=O)n(Cc3cccc(Br)c3)c(=O)n2C)n1C | 0 | 1 | 0 | 0 | 17 | nt
C=CC(=O)Nc1ccc(CN2C(=O)N(c3c(Cl)c(OC)cc(OC)c3Cl)Cc3cnc(NCCCCN(CC)CC)nc32)cc1 | 0 | 1 | -1 | 0 | 7 | 66*
CC(C)CCCCCCCCCCCCC(=O)NCC(=O)NC1C(O)C(O)C(Nc2ncnc3nc[nH]c23)OC1C(O)CO (centres undefined) | 0 | nt | 1 | 0 | 5 | 85*
CC(=O)Nc1cccc(-c2ccnc3c2CC(C(=O)NCCC(F)(F)F)O3)c1 (centres undefined) | 0 | nt | -1 | 0 | -3 | 9
O=C(CSc1nc2ncc(Br)cc2[nH]1)Nc1ccc2c(c1)OCO2 | 0 | 1 | -2 | 67* | -4 | 0
O=C(OCc1nc2ccccc2[nH]1)C12CC3CC(CC(C3)C1)C2 | 0 | 3 | 1 | 47* | 6 | nt
CO/N=C(\c1nonc1N)N1CCN(c2ccc([N+](=O)[O-])cc2Cl)CC1 | 0 | 4 | -1 | 7.0* | 9 | nt
COc1ccccc1CCC(=O)Nc1ccc2c(c1)c(=O)n(C)n2Cc1ccc(F)cc1 | 0 | nt | 0 | 0 | -16 | 34
COc1ccc(NC(=S)Nc2ccc3nsnc3c2)cc1 | 7.8* | 6 | -2 | 4 | -15 | nt
Cc1ccc(-c2nnn(CC(=O)Nc3ccc(S(=O)(=O)N4CCC(C)CC4)cc3)n2)cc1 | 0 | 6 | 13* | 0 | -4 | nt
Cc1ccc(O)c(NC2=C(Cl)C(=O)N(Cc3ccccc3)C2=O)c1 | 0 | nt | 8.7* | -2 | 2 | 13
Cc1ccc(S(=O)(=O)NCc2ccncc2)c(C)c1C | 7.2* | 3 | -2 | 0 | 5 | -24
SMILES | aDG glyco up | NTR1 ag | MC4R ag barr | Tb MetRS inh | MC4R antagonist | TAG inh
O=C(Nc1cccc(C(F)(F)F)c1)C1Cc2c(-c3ccccc3Oc3ccccc3)ccnc2O1 (centres undefined) | 1 | nt | 1 | 0 | 5 | -8
COc1ccc(-n2nc(C(=O)NCC(=O)NC(C)C)c3ccccc3c2=O)cc1Cl | 0 | 1 | -1 | -1 | -7 | nt
O=C(c1ccccc1)c1cc2cc(Cl)ccc2[nH]1 | 0 | 2 | 8.3* | -1 | 2 | nt
O=C(COc1ccccc1)N[C@@H]1c2ccccc2CC[C@@H]1OCc1ccccc1 | 1 | 5 | 8.4* | 2 | 17 | -21
Cc1cc(=O)[nH]c(SCC(=O)Nc2nnc(SCc3ccccc3)s2)n1 | 1 | 1 | 8.8* | -1 | 3 | nt
COc1nc(NC(C)C)nc(N(C#N)CN2C(=O)c3ccccc3S2(=O)=O)n1 | 0 | 2 | 0 | -1 | 17 | 1
Cc1c(-c2nc(-c3ccncc3)no2)cccc1[N+](=O)[O-] | 0 | -1 | 0 | 0 | -1 | 3
CN(C)CCNC(=O)c1cccc2nc3c(ccc4ccccc43)nc12 | 0 | nt | -1 | 0 | -23 | 51*
COc1ccc(C(C)(NC(C)=O)c2nc(-c3ccc(F)cc3OC)cs2)cc1 (centres undefined) | 0 | nt | -2 | 0 | 0 | 11
O=C(Nc1cccc([N+](=O)[O-])c1)c1ccc(CSc2ccccc2)cc1 | 0 | 3 | 15* | -1 | 4 | nt
COC(=O)c1c(NC(=O)C2CCCCC2)sc2c1CCN(C(C)C)C2 | 0 | 10 | 0 | 0 | 9 | 15
C=C(C)COc1ccc(-c2[nH]ncc2-c2ccccc2OC)c(O)c1 | 0 | 6 | 9.2* | -1 | 2 | -40
Cc1cc(C)nc(CCNC(=O)c2cc(COc3c(C)cccc3C)on2)n1 | 0 | 2 | 0 | 0 | -1 | -18
CN1CCN(NC(=O)CSc2ccc(Cl)cc2Cl)CC1 | 0 | 0 | -2 | 0 | -3 | nt
Cc1cc(C)n2nc(N)c(N=Nc3ccc4c(c3)OCO4)c2n1 | 0 | 3 | 8.6* | -1 | -16 | nt
CC1(C)CC(=O)C(C2C3=C(CC(C)(C)CC3=O)Oc3ccccc32)C(=O)C1 (centres undefined) | 0 | 0 | 0 | 0 | 5 | -10
CC1(C(=O)NS(=O)(=O)c2cccs2)CCN1C(=O)Cc1ccc(Cl)cc1Cl (centres undefined) | 0 | nt | 0 | 0 | -1 | 4
OC[C@H]1O[C@@H](c2nc(-c3ccc4[nH]ccc4c3)no2)[C@H](O)[C@@H](O)[C@H]1O | 0 | nt | 1 | 0 | 1 | -7
Cc1ccc2c(c1)CCCN2C(=O)c1cc(C)on1 | 0 | 0 | -1 | -1 | 5 | -7
Cc1cccc(C(=O)NCC(=O)OCC(=O)NCCNC(=O)COC(=O)CNC(=O)c2cccc(C)c2)c1 | 0 | 1 | 0 | 0 | 14 | -11
Cc1ccccc1C(=O)NC(=S)NCC(=O)c1ccccc1 | 0 | 3 | 1 | 0 | 5 | -32
